Only some compounds are listed: those with a hit (about 1.8% of all), similar ones and a draw of the others.
CHRM5 agonist: CHRM5 agonism in calcium assay; P08912; CHO-K1 hM5 cells, Fluo-8 calcium fluorescence; 0% DMSO wells, 100% maximal acetylcholine response; activation, % at 3 µM; hit rate 0.19% among 360,000; AID 624037;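 active means activation above the run's mean over test compounds plus 3 SD, cut at about 23% in these data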;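 further: signal is peak over basal fluorescence ratio across the kinetic read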
CHRM4 agonist: agonists of human muscarinic M4 receptor (CHRM4) | P08173 | CHO-K1 hM4/Gqi5, Fluo-8 calcium fluorescence; vehicle 0%, full acetylcholine response 100% | activation, % at 3 µM | hit rate 0.14% among 360,000;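 active means activation above the run mean over all test wells plus 3 SD, cut at about 32% in these data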;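 further: peak over basal fluorescence ratio per well then scaled between controls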
Target sequence (P08173 whole entry, looked up): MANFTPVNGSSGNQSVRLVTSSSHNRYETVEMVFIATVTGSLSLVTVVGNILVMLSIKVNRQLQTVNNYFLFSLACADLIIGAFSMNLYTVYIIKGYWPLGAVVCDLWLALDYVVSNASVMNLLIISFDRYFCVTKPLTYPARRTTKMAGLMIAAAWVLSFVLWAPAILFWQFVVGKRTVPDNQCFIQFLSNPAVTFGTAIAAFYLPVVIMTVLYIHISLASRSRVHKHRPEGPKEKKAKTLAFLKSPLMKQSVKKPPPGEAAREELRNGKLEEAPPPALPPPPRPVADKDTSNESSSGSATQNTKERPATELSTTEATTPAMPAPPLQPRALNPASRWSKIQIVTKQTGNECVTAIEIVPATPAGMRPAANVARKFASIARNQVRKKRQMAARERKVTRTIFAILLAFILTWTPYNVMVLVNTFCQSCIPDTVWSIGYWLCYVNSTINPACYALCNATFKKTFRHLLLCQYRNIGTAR
M5 PAM: potentiates acetylcholine response at human M5 receptor. hit rate 0.3% among 360,000. AID 624038. activation, % at 3 µM. CHO-K1 hM5, Fluo-8 calcium, ACh EC20 PAM; 0% = ACh EC20, 100% = ACh EC100. P08912;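 active means activation above the run cutoff, the mean activation of all test compounds plus 3 SD, cut at about 18% in these data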
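Test system: CHO-K1 hM5 cells / Doses: single-point, 3 µM nominal / Times: Post-acetylcholine fluorescence recording 140 s / Technique: Fluo-8 calcium fluorescence / Measure: Max/basal fluorescence ratio as % of EC20–EC100 ACh window / Benchmarks: low control EC20 acetylcholine (0%), high control EC100 acetylcholine (100%) / Replicates: one well per compound, no replicates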
CHRM5 antagonist: blocks acetylcholine activation of human M5 receptor; P08912; CHO-hM5 cells, Fluo-8 calcium fluorescence, ACh EC80; inhibition, % at 3 µM; hit rate 0.59% among 360,000;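 active means inhibition above a per-plate cutoff, the mean of that plate's test compounds plus 3 SD, cut at about 27% in these data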
CHRM4 PAM: CHRM4 positive allosteric modulation | CHO-K1 hM4/Gqi5, Fluo-8 calcium fluorescence, ACh EC20; 0% = ACh EC20, 100% = maximal ACh | activation, % at 3 µM | hit rate 0.4% among 360,000 | AID 624126;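 active means activation above its plate's cutoff, the mean activation of sample wells plus 3 SD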
M4 antag: antagonists of human muscarinic M4 receptor (CHRM4) | P08173 | CHO-hM4 cells, ACh EC80, Fluo-8 calcium fluorescence | inhibition, % at 3 µM | hit rate 0.73% among 360,000 | AID 624125;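 active means inhibition above its plate's cutoff, the mean inhibition of sample wells plus 3 SD, cut at about 27% in these data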
Each line names hits and unclear results; the compound was inactive in the other large screens.

O=C(O)C1Nc2c(C(F)(F)F)ccc(Cl)c2C2C=CCC12 (stereo not drawn)	M5 PAM 18.6
O=S(=O)(N[C@H](CO)c1ccccc1)c1ccc(Br)cc1F	none
CCCCNc1c(-c2cccc(-c3cc(C(C)=O)cs3)c2)nc2ccc(C)cn12	none
Cc1cccnc1C(NC(=O)C1CCN(Cc2ccc(Cl)cc2)CC1)c1ccc(F)cc1 (stereo not drawn)	none
COC1=C(OC)C(=O)C(CCCCCCCCCCO)=C(C)C1=O	CHRM5 antagonist 40, M4 antag 98
O=C(c1ccncc1)N(Cc1ccccc1)Cc1nc2ccccc2c(=O)[nH]1	M5 PAM 29
CS(=O)(=O)N1CCCC(C(=O)Nc2cccc(F)c2)C1 (stereo not drawn)	M5 PAM 18
COCCN(C(=O)COC(=O)c1nc(Cl)ccc1Cl)c1c(N)n(Cc2ccccc2)c(=O)[nH]c1=O	M4 antag 27
O=C1NC[C@@H](CCCCN2C[C@H](Cc3ccc(O)cc3)N(CC3CCCCC3)C(=O)C2=O)N(CC2CCCCC2)C1=O	none
CCCCN(CCCC)c1ccc(C(=O)c2ccccc2C(=O)O)c(O)c1	CHRM4 agonist 34
CC(C)(C)c1ccc(Nc2n[nH]c3ccccc23)cc1	CHRM4 PAM 21.2
CCOc1cc(-c2nnc(NC(=O)C3=COCCO3)o2)cc(OCC)c1OCC	none
S=C(c1ccc(-c2ccc(Cl)cc2Cl)o1)N1CCCC1	M5 PAM 22
O=C(/C=C/c1ccccc1Cl)N1CCOCC1	none
CCCOc1ccc(C(=O)NNC(=S)NC(=O)c2ccco2)cc1	CHRM5 agonist 60, CHRM4 agonist 126, CHRM5 antagonist 31
O=c1c2cnn(-c3ccc(F)cc3)c2ncn1Cc1cccnc1	M5 PAM 28.6
CN(CCc1cnn(C)c1)Cc1cn[nH]c1-c1ccc(-c2ccccc2)cc1	none
CCOC(=O)C1CCN(C(=O)c2ccco2)CC1	none
Cc1cc(C)n(-c2nc(Nc3ccccc3C(F)(F)F)nc(-n3nc(C)cc3C)n2)n1	CHRM5 antagonist 30
CSc1ncc(CN2CCN(C3CCCC3)C(CCO)C2)cn1 (stereo not drawn)	M4 antag 42
CN1C(=O)c2cccc3c(Cl)ccc(c23)C1=O	none
COC(CN(C)C(=O)c1ccc(CS(=O)(=O)c2ccccc2C)o1)OC	none
Cn1c(=O)c(N=O)c(N)n(Cc2ccccc2)c1=S	none
COc1ccc(Cl)cc1NC(=O)NCc1ccc2c(c1)OCO2	none
COC(=O)[C@]12CCCCC=C1N(Cc1ccc(Cl)cc1Cl)C(=O)[C@H](CC(=O)N1CCN(C(=O)C3CC3)CC1)C2	none
CC(=O)c1ccc(NC(=O)CN2C(=O)NC(C)(C3CCCCC3)C2=O)cc1 (stereo not drawn)	none
COc1cccc(/C=C2\CCC(C3CCCC3)C2=O)c1 (stereo not drawn)	none
CCCC(=O)N1CCCC(c2cc(C(=O)NCc3ccc(F)cc3)no2)C1 (stereo not drawn)	none
Cc1c(N=Cc2c(O)n(C3CCCCC3)c(=O)[nH]c2=O)c(=O)n(-c2ccccc2)n1C	M5 PAM 19.8
CCN(CC#CCC1(O)c2ccccc2-c2ccccc21)C(C)C	CHRM5 antagonist 39, M4 antag 35
COc1ccc(Cl)cc1C(=O)Nc1ccc(OCC(=O)N2CCOCC2)cc1	M5 PAM 18
CCNC(=O)C1CCCN(C(=O)c2ccc(F)c(Cl)c2)CC1 (stereo not drawn)	none
O=c1[nH]c(C2CCN(S(=O)(=O)c3ccccc3)CC2)nc2c1nnn2Cc1cccc(Cl)c1	M4 antag 83
Cc1ccc2c(c1)C(=O)C(=O)N2CCOc1ccccc1	CHRM5 agonist 24.2
CN(C)CCCNC(=O)N1c2ccccc2C=Cc2ccccc21	CHRM5 antagonist 72, M4 antag 68
Cc1cc(C)n(-c2ccc(C(=O)Nc3cccc([N+](=O)[O-])c3)cc2)n1	CHRM5 antagonist 27.3
O=C(Nc1ccc(S(=O)(=O)N2CCCCC2)cc1)C1CC(=O)N(c2ccc(Cl)cc2)C1 (stereo not drawn)	none
CC(C)N1CCC(C)(C(=O)Nc2ccc(-n3cccc3)cc2)C1 (stereo not drawn)	none
Cc1ccc(NC(=O)Cn2cc(C=O)c3ccccc32)cc1	none
CC1(C)N=C(N)N=C(N)N1c1ccc(CCCCc2ccccc2)cc1	CHRM5 antagonist 41
COc1ccc(C(=O)N/C(=C\c2ccccc2)C(=O)N2CCOCC2)cc1	CHRM4 PAM 19
OC(C#CCN1CCCC1)(c1ccccc1)c1cccnc1 (stereo not drawn)	CHRM5 antagonist 76, M4 antag 86
CN(C(=O)c1ccccn1)C1(C(=O)NC2CCCCC2)CCCCC1	none
CC(C)C[C@H]1CN=C(Nc2ccccc2)N1CCc1ccc(F)cc1	CHRM5 agonist 64, CHRM4 agonist 115, M4 antag 47
OC1CC2CCC(C1)N2CCCN1c2ccccc2Sc2ccc(Cl)cc21 (stereo not drawn)	M4 antag 37
Cc1ccc2c(c1)C(=O)N1[C@H]3c4ccccc4OC[C@@H]3[C@H](c3ccccc3)[C@]1(C)C(=O)N2	M4 antag 53
CC(NC(=O)Cc1cccs1)C(c1cccs1)N1CCOCC1 (stereo not drawn)	CHRM4 PAM 36
COc1ccc(C2SCC(=O)N2c2c(C)n(C)n(-c3ccccc3)c2=O)cc1OC (stereo not drawn)	M5 PAM 33
N#Cc1ccccc1OCC(=O)Nc1nnc(C2CC2)s1	none
Cc1ccc(NC(=O)[C@H](C)NC(=O)C2CCN(C(=O)[C@@H](NC(=O)OC(C)(C)C)C(C)C)CC2)cc1	CHRM4 PAM 17
COc1ccc(Cn2c(O)c(C=Nc3ccccc3C(=O)O)c3ccccc3c2=O)cc1	none
COc1ccc(NS(=O)(=O)c2ccc(C)c(C(=O)NCCCn3ccnc3)c2)cc1	none
COc1ccc(OC)c(/C=C2\NC(=O)NC2=O)c1	none
CCn1c(CNC(=O)c2ccccc2Br)nnc1SCC(=O)NC1=NCCS1	none
COC(=O)Cn1c(=O)n(CCc2ccccc2)c(=O)c2c3c(sc21)CCCC3	M4 antag 29.5
CCOC(=O)c1cnc2ccc(Cl)cc2c1NCCN(C)C	CHRM4 PAM 27
CCn1nc(C)cc1C(=O)N1CCCC(N(C)CCc2ccc(OC)c(OC)c2)C1 (stereo not drawn)	none
CN1CCN(C2Cc3cc(Cl)ccc3Sc3cc(F)ccc32)CC1 (stereo not drawn)	CHRM5 antagonist 59, M4 antag 94
CCCC(=O)Nc1ccc(C(=O)NNC(=S)NC(=O)c2ccc(Br)o2)cc1	M4 antag 34.1
CC1=NN(C(=O)COc2ccc(C)c(C)c2)C(O)(c2ccc(Cl)cc2)C1 (stereo not drawn)	CHRM4 PAM 22
O=C(COC(=O)COc1ccccc1F)NCCc1ccc(F)cc1	none

Screening results: PubChem BioAssay, The Scripps Research Institute Molecular Screening Center
